The source made the active and inactive calls.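 Rule for the calls, unless noted: active = viability at or under a set limit in both replicates, limit being median viability minus 3 SD (cut at about 48% in these data, passing the limit was not always enough); inconclusive = at or under the limit in just one replicate; inactive = at or above the limit in both replicates.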
Key:
[1] = Her2 expression decrease, cell viability multiplex – SKBR3 breast tumor cells, AlphaScreen, ATP viability, primary screen (AID 461;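 active = Her2 level under about 52% in both replicate screens, with viability over 70% of control, limit read from the data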;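 for Her2 level: lower value means less Her2 protein in the cells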;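 for viability: percent of carrier control wells set as 100% viability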); conditions: SKBR3 Her2 protein level, 18-24 h, measured here: SKBR3 viability, ATP luminescence, at 10 µM
[2] = target: Receptor tyrosine-protein kinase erbB-2 (Homo sapiens) (UniProt P04626); test: as above; conditions: 18-24 h, at 10 µM, stronger effect = lower value
[3] = reduced viability of SK-BR-3 breast cancer cells – cell-based, 24 h, human, pilot screen (AID 572;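 active = viability at or below 10% of carrier control in both of two separate runs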;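 note: compound exposure lasted between 18 and 24 h rather than exactly 24 h; 100% = carrier-treated control wells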); conditions: SK-BR-3 viability, CellTiter-Glo luminescence, at 10 µM, stronger effect = lower value
[4] = HUVEC growth inhibition – cell-based, human, primary screen (AID 575;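 active = viability at or below 30% in both replicate assays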;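 note: 100% = median of untreated cell wells with 0.1% DMSO on each plate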); conditions: HUVEC proliferation, CellTiter-Glo luminescence, 72 h; at 10 µM; stronger effect = lower value
How it was run: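 System – primary HUVEC, no more than 12 passages · Medium – Low-serum (2% FBS) EBM, supplemented · Times – 72 h exposure, 37 °C, 5% CO2, 30 min RT equilibration · Measured by – luminescent ATP assay · Read-out – % viability relative to median vehicle-well signal on each plate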

[5] = H69AR cell proliferation blockers – human, duplicate replicates, primary screen (AID 580); conditions: H69AR lung tumor cells viability, ATP luminescence, 72 h; at 10 µM; stronger effect = lower value;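 note: 100% = mean luminescence of untreated wells and 0% = no signal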
[6] = MRP1 drug-resistance reversers in H69AR cells – cell-based, doxorubicin co-treatment, pilot screen (AID 601;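 active = viability loss from added drug above about 55%, and viability with drug at most 40%, in both replicates, limit read from the data, passing the limit was not always enough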); conditions: CellTiter-Glo, 72 h, at 10 µM; for differential viability (reversal): stronger effect = higher value
[7] = yeast transport mutant growth inhibition pilot in 384-well plates, post-Golgi transport modulator project (AID 636; in the data active = inhibition above about 31%); conditions: absorbance 615 nm, about 18 h, stronger effect = higher value
[8] = growth suppression of yeast trafficking mutant, preliminary HTS, modulators of trafficking downstream of Golgi apparatus project, 1536-format plate, OD 615 nm (AID 637; in the data active = inhibition above about 30%); conditions: yeast transport mutant growth, absorbance 615 nm, 18 h; stronger effect = higher value
[9] = H69AR cells + 2 uM doxorubicin, measured here: viability with 2 uM doxorubicin, stronger effect = lower value
[10] = H69AR cells, compound alone cytotoxicity

Chain of Receptor tyrosine-protein kinase erbB-2 (Homo sapiens) (P04626 whole entry, looked up): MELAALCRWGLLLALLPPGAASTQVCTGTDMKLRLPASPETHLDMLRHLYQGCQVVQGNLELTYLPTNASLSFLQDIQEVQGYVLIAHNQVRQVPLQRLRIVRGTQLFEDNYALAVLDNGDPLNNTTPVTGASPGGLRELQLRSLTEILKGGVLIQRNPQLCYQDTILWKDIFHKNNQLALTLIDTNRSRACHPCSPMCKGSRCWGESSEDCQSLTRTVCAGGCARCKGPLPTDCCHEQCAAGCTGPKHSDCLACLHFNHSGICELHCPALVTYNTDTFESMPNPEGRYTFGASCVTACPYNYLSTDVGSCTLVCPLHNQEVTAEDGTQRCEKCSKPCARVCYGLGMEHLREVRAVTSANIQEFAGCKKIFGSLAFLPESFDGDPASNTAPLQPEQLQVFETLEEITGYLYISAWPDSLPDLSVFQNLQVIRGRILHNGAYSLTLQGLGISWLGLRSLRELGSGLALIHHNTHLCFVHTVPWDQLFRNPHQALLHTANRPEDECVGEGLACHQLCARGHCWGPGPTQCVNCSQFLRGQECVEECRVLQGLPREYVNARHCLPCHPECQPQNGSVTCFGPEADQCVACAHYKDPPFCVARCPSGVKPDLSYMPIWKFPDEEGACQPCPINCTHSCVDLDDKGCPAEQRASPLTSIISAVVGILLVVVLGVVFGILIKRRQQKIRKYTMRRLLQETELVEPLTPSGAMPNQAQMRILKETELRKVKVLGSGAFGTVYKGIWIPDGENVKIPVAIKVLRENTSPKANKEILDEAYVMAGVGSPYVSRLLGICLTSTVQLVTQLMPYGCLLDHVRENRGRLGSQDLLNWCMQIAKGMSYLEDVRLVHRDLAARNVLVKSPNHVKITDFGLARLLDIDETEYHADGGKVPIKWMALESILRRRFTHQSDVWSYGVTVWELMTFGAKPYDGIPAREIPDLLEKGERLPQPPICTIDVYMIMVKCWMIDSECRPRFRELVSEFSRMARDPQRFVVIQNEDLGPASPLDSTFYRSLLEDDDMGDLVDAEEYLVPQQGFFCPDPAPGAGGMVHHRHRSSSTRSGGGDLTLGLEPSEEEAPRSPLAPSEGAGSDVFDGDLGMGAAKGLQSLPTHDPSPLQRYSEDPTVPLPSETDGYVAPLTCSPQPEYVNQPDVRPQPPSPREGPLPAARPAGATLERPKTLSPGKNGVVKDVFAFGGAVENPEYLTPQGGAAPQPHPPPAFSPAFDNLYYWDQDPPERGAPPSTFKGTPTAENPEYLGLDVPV

| SMILES | viability [1] [%] | Her2 level [2] | viability [3] | viability [4] | viability [5] | differential viability (reversal) ([6]; H69AR cells + 2 uM doxorubicin) | viability [6, 9] [%] | viability [6, 10] [%] | inhibition [7] | inhibition [8] |
| --- | --- | --- | --- | --- | --- | --- | --- | --- | --- | --- |
| CN(C)S(=O)(=O)c1ccc(S(=O)(=O)N(Cc2ccco2)Cc2ccccc2Cl)cc1 | 93 | 93% (inactive) | 93% (inactive) | 100% (inactive) | 95.8% (inactive) | 7.62% (inactive) | 88.2 | 95.8 | -9.18% (inactive) | -2.7% (inactive) |
| COC(=O)c1cc(=O)n2c(-c3ccc(OC)cc3)csc2n1 | 110 | 97.5% (inactive) | 110% (inactive) | 96.2% (inactive) | 92.6% (inactive) | 10.6% (inactive) | 82.1 | 92.6 | -4.8% (inactive) | -0.16% (inactive) |
| COc1ccc(CNS(=O)(=O)c2ccc3oc(C(=O)O)c(C)c3c2)cc1 | 103 | 93% (inactive) | 103% (inactive) | 111% (inactive) | 92.2% (inactive) | 0.665% (inactive) | 91.6 | 92.2 | -3.64% (inactive) | -2.46% (inactive) |
| Clc1ccc(OCCCn2cncn2)cc1Cl | 104 | 99% (inactive) | 104% (inactive) | 92.5% (inactive) | 80.2% (inactive) | -6.33% (inactive) | 86.5 | 80.2 | 2.03% (inactive) | 16.4% (inactive) |
| Cc1ccccc1Cn1ccc(NC(=O)c2cnn3c(C(F)(F)F)cc(-c4ccco4)nc23)n1 | 76.5 | 81% (inactive) | 76.5% (inactive) | 62.3% (inactive) | 60.4% (inactive) | 25.2% (inactive) | 35.3 | 60.4 | -4.13% (inactive) | 5.9% (inactive) |
| CC(C)(C)c1cc(NS(=O)(=O)c2ccc3c(c2)OCCO3)on1 | 131 | 88% (inactive) | 131% (inactive) | 98.1% (inactive) | 89.6% (inactive) | -3.41% (inactive) | 93 | 89.6 | -1.3% (inactive) | 5.24% (inactive) |
| COc1ccccc1C(=O)N1CCCC(c2nc(-c3cc(OC)c(OC)c(OC)c3)no2)C1 (stereo not given) | 120 | 90% (inactive) | 120% (inactive) | 99.4% (inactive) | 78.8% (inactive) | 23.2% (inactive) | 55.6 | 78.8 | -6.71% (inactive) | 7.3% (inactive) |
| CN(C(=O)c1ccc(S(=O)(=O)NC2CCCC2)cc1)C1CCCCC1 | 101 | 87% (inactive) | 101% (inactive) | 103% (inactive) | 102% (inactive) | 9.82% (inactive) | 92.3 | 102 | -3.38% (inactive) | -7.54% (inactive) |
| Cc1sc2nc(SCC(=O)Nc3c(C)n(C)n(-c4ccccc4)c3=O)n(C)c(=O)c2c1C | 102 | 95.5% (inactive) | 102% (inactive) | 95.4% (inactive) | 97.3% (inactive) | 1.12% (inactive) | 96.2 | 97.3 | 0% (inactive) | 1.15% (inactive) |
| O=C(NCC(c1cccnc1)N1CCN(c2ccc(F)cc2)CC1)OCc1ccccc1 (stereo not given) | 101 | 66% (inactive) | 101% (inactive) | 85% (inactive) | 91.8% (inactive) | -3.13% (inactive) | 95 | 91.8 | -2.57% (inactive) | 32.9% (active) |
| CCSc1nnc(-c2ccc(OC)cc2)o1 | 100 | 93.5% (inactive) | 100% (inactive) | 92.7% (inactive) | 81.2% (inactive) | -10.4% (inactive) | 91.6 | 81.2 | -0.51% (inactive) | -11% (inactive) |
| O=C(COn1nnc2ccc(C(F)(F)F)cc21)Nc1nnc(-c2ccccc2)o1 | 87 | 92.5% (inactive) | 87% (inactive) | 68.2% (inactive) | 97.8% (inactive) | 15.5% (inactive) | 82.3 | 97.8 | -7.76% (inactive) | -3.27% (inactive) |
| Cc1cc(C)cc(NC(=O)c2nnn(Cc3cc(C)ccc3C)c2N)c1 | 111 | 92% (inactive) | 111% (inactive) | 71.3% (inactive) | 88.1% (inactive) | -2.83% (inactive) | 90.9 | 88.1 | -0.8% (inactive) | -1.33% (inactive) |
| Cc1ccnc(N2CCN(C(=O)CSc3nc4ccccc4nc3N3CCCCC3)CC2)c1 | 109 | 70.5% (inactive) | 109% (inactive) | 62% (inactive) | 92.7% (inactive) | 9.7% (inactive) | 83 | 92.7 | -3.03% (inactive) | -2.83% (inactive) |
| Cc1nc2sc3c(c2c(=O)o1)CCC3 | 110 | 80.5% (inactive) | 110% (inactive) | 84.3% (inactive) | 88.1% (inactive) | -14.3% (inactive) | 102 | 88.1 | -3.42% (inactive) | 6.89% (inactive) |
| O=c1oc2ccccc2c(N2CCCCC2)c1CN1CCCCC1 | 86 | 99% (inactive) | 86% (inactive) | 86.2% (inactive) | 82.5% (inactive) | -0.775% (inactive) | 83.3 | 82.5 | -1.05% (inactive) | -4.03% (inactive) |
| CCCCCC(=O)N1CC2(C)CN(C(=O)CCCCC)CC(C)(C1)C2=O | 87 | 93% (inactive) | 87% (inactive) | 96.9% (inactive) | 87.5% (inactive) | 4.14% (inactive) | 83.4 | 87.5 | 0.9% (inactive) | 6.67% (inactive) |
| CC1(C)NC(=O)N(CC(O)COc2ccc(-c3ccccc3)cc2)C1=O (stereo not given) | 101 | 102% (inactive) | 101% (inactive) | 74.3% (inactive) | 96.7% (inactive) | 3.21% (inactive) | 93.5 | 96.7 | -2.24% (inactive) | -4.83% (inactive) |
| CCOC(=O)c1cccc(NC(=O)CSc2nc3cccnc3n2C)c1 | 86.5 | 94.5% (inactive) | 86.5% (inactive) | 71.4% (inactive) | 93.2% (inactive) | -1.5% (inactive) | 94.7 | 93.2 | -5.14% (inactive) | 1.8% (inactive) |
| COC(=O)c1ccc(Oc2nc(NC(C)C)nc(N(C)C)n2)cc1 | 102 | 91.5% (inactive) | 102% (inactive) | 97.2% (inactive) | 89.5% (inactive) | -7.6% (inactive) | 97.1 | 89.5 | -5.14% (inactive) | -2.46% (inactive) |
| O=S(=O)(c1ccc(OCC(O)CN2CCN(c3ccccc3)CC2)cc1)N1CCOCC1 (stereo not given) | 100 | 90% (inactive) | 100% (inactive) | 110% (inactive) | 96.4% (inactive) | 5.24% (inactive) | 91.2 | 96.4 | -7.57% (inactive) | -3.67% (inactive) |
| CC1CN(C2CCCCC2)c2nc3c(c(=O)[nH]c(=O)n3C)n2C1 (stereo not given) | 90.5 | 95% (inactive) | 90.5% (inactive) | 86.1% (inactive) | 82.2% (inactive) | -2.19% (inactive) | 84.4 | 82.2 | -1.95% (inactive) | 7.3% (inactive) |
| CCN1CCN(CCNC(=O)c2cn(C(C)c3ccccc3F)nn2)CC1 (stereo not given) | 122 | 98.5% (inactive) | 122% (inactive) | 82.3% (inactive) | 96.4% (inactive) | 8.63% (inactive) | 87.8 | 96.4 | -2.73% (inactive) | -4.6% (inactive) |
| CCOc1ccc2c(c1)n(CO)c(=S)n2CO | 107 | 74% (inactive) | 107% (inactive) | 83.6% (inactive) | 89.6% (inactive) | 2.06% (inactive) | 87.5 | 89.6 | -2.53% (inactive) | 0.81% (inactive) |
| COc1ccc(N2C(=O)C3CCCN3C2c2ccc(F)cc2)cc1Cl (stereo not given) | 102 | 93.5% (inactive) | 102% (inactive) | 84.2% (inactive) | 87.4% (inactive) | -1.33% (inactive) | 88.7 | 87.4 | 0.39% (inactive) | -6.94% (inactive) |
| O=C(CN1CCN(c2nc(-c3ccccc3)cs2)CC1)Nc1ccc2c(c1)OCO2 | 90.5 | 99% (inactive) | 90.5% (inactive) | 89.9% (inactive) | 101% (inactive) | 5.71% (inactive) | 95.5 | 101 | -3.87% (inactive) | -7.1% (inactive) |
| CCCCOc1ccc(-c2nnn(C(C)(C)C(=O)OC)n2)cc1 | 96 | 107% (inactive) | 96% (inactive) | 86% (inactive) | 92.2% (inactive) | -7.05% (inactive) | 99.3 | 92.2 | -0.91% (inactive) | -4.29% (inactive) |
| Cc1nc(-c2cccc(-c3noc(C)n3)c2)no1 | 87.5 | 99% (inactive) | 87.5% (inactive) | 86.1% (inactive) | 102% (inactive) | 5.99% (inactive) | 95.8 | 102 | -5.54% (inactive) | -1.48% (inactive) |
| Cc1c(C)c2cc(Cl)c(O)c(CN3CCCCC3)c2oc1=O | 97.5 | 112% (inactive) | 97.5% (inactive) | 102% (inactive) | 99% (inactive) | 3.51% (inactive) | 95.5 | 99 | 1.18% (inactive) | 5.57% (inactive) |

From PubChem BioAssay
